From ChEMBL document CHEMBL1128425, “5-Methyl-1-(3-pyridylcarbamoyl)-1,2,3,5-tetrahydropyrrolo[2,3-f]indole: a novel 5-HT2C/5-HT2B receptor antagonist with improved affinity, selectivity, and oral activity” (J Med Chem, 1995) come the findings set out here.

Usually pKi stands for the negative decadic logarithm of the Ki, by convention in mol/L.

Structures are written as SMILES. pKi: −log10 of the molar value.

Assay [1] addresses 5-hydroxytryptamine receptor 2B (Rattus norvegicus, UniProt P30994). The assay is described as follows: Inhibitory potency against rat stomach fundus 5-hydroxytryptamine 2B receptor. The following applies: read-out: pA2 (converted). The format is tissue-based. The procedure, abridged:
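Functional antagonism in isolated rat stomach fundus, with contraction evoked by 5-HT as the agonist. Values are means ± SEM of n ≥ 3 determinations.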

In assay [2] the target is T1, 5-hydroxytryptamine receptor 2C (Homo sapiens, UniProt P28335).
T1 sequence (P28335 whole entry): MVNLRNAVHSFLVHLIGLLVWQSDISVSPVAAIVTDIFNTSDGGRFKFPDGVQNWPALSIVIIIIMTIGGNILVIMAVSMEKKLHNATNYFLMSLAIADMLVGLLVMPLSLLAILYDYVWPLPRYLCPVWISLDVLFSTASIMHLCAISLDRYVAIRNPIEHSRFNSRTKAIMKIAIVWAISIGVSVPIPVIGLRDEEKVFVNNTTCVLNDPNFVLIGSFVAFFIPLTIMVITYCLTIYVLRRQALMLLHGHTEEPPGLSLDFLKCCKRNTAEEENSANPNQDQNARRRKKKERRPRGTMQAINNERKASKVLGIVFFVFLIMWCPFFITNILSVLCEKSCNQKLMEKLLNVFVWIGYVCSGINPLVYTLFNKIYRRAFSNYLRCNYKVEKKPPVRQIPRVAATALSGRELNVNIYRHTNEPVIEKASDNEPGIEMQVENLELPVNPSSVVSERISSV
Nature of the assay: (§1) Binding affinity against human 5-hydroxytryptamine 2C receptor expressed in 293 cells using [3H]mesulergine. The format is cell-based, HEK293. The procedure, abridged:
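Radioligand binding to cloned human receptor in 293 cells with [3H]mesulergine; values are means ± SEM of at least 3 determinations.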

The subject of another assay is Rattus norvegicus. Nature of the assay: In vivo potency to block hypolocomotion response to m-CPP in rat after oral administration. The format is functional. The following applies: read-out: ID50 (the source's name).
In assay [3] the target is 5-hydroxytryptamine receptor 1E (Homo sapiens, UniProt P28566). Nature of the assay: Binding affinity against human 5-hydroxytryptamine 1E receptor expressed in CHO cells. Type of assay: cell-based. The procedure, abridged: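 Displacement binding at cloned human 5-HT1E receptors expressed in CHO cells, using [³H]-5-HT as radioligand.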
Sequence of 5-hydroxytryptamine receptor 1E (P28566 whole entry): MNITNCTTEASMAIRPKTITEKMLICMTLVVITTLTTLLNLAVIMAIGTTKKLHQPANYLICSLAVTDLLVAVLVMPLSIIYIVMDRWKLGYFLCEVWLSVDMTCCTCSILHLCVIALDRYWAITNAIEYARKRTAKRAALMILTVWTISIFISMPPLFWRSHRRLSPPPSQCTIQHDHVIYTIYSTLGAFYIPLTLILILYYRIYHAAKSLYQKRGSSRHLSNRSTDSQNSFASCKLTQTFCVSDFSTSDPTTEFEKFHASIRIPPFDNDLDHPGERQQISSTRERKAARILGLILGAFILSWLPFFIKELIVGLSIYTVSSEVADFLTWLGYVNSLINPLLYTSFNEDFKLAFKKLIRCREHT
In assay [4] the target is 5-hydroxytryptamine receptor 2A (Homo sapiens, UniProt P28223). Nature of the assay: Binding affinity against human 5-hydroxytryptamine 2A receptor expressed in 293 cells using [3H]ketanserin. Type of assay: cell-based, HEK293. The procedure, abridged:
(§2)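 Radioligand binding at cloned human receptors expressed in 293 cells: [³H]ketanserin for 5-HT2A, [³H]mesulergine for 5-HT2C. Values are means ± SEM of n ≥ 3 determinations.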

Assay [5] has as its target 5-hydroxytryptamine receptor 4 (Rattus norvegicus, UniProt Q62758). Nature of the assay: Binding affinity against rat 5-hydroxytryptamine 4 receptor.
For the next assay, the target named is D(2) dopamine receptor (Homo sapiens, UniProt P14416). The assay is described as follows: Binding affinity against human Dopamine receptor D2 expressed in CHO cells using [125I]iodosulpiride. Type of assay: cell-based.
Sequence of D(2) dopamine receptor (P14416 whole entry): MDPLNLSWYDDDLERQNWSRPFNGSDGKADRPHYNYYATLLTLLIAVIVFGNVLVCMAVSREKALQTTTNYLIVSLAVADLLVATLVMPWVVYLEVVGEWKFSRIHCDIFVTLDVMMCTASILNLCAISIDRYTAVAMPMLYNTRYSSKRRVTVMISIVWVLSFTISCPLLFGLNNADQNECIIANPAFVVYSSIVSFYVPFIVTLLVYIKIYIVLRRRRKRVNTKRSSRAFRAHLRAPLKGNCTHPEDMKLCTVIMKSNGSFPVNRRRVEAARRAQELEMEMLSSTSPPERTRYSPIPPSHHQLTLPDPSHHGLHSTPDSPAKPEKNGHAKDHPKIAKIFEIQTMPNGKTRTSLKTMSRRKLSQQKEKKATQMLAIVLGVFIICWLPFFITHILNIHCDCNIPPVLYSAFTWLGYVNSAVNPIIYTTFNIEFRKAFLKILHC
In the next assay the target is T2, Adenosine receptor A1 (Rattus norvegicus, UniProt P25099).
T2 sequence (P25099 whole entry): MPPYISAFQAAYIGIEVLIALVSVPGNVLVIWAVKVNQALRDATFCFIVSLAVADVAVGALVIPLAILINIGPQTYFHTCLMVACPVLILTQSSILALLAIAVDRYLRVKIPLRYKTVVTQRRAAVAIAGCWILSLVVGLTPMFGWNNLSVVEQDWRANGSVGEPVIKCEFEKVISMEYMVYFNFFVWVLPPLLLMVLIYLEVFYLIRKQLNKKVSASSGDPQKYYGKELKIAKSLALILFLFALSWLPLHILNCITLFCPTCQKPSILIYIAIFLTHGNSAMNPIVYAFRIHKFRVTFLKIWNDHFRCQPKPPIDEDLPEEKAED
The assay is described as follows: Binding affinity against rat Adenosine A1 receptor.

Another assay has as its target D(3) dopamine receptor (Homo sapiens, UniProt P35462). The assay is described as follows: Binding affinity human Dopamine receptor D3 expressed in CHO cells using [125I]iodosulpiride. The format is cell-based.
Assay [6] concerns the target T3, 5-hydroxytryptamine receptor 1A (Rattus norvegicus, UniProt P19327).
T3 sequence (P19327 whole entry): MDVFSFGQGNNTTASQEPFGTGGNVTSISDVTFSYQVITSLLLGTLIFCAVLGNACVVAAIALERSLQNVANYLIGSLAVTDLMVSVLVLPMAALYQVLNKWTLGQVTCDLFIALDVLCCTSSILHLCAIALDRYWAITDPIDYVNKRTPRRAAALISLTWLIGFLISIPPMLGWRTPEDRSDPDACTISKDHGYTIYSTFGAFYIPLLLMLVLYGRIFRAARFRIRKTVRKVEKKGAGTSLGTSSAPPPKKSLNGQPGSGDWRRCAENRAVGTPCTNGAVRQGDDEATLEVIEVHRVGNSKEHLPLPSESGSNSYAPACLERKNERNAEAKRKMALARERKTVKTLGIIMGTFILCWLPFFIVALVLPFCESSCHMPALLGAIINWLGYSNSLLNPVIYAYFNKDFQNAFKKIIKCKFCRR
Nature of the assay: Binding affinity against rat 5-hydroxytryptamine 1A receptor.

The target in another assay is Histamine H1 receptor (Cavia porcellus, UniProt P31389). Nature of the assay: Binding affinity against guinea pig H1 receptor.
Sequence of Histamine H1 receptor (P31389 whole entry): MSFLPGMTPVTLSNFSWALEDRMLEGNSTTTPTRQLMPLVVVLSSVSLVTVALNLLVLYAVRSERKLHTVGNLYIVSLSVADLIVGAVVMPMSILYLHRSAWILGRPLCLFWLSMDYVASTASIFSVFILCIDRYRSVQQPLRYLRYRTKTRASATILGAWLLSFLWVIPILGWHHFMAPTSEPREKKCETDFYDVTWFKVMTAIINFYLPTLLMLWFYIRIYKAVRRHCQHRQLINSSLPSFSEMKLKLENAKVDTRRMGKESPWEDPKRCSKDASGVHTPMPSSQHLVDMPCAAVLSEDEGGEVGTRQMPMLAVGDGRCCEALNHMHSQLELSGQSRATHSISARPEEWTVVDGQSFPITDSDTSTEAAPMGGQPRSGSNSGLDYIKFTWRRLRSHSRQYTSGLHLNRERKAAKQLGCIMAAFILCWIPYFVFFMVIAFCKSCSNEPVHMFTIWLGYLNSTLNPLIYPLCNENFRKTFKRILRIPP
Assay [7] deals with T4, Adrenergic receptor alpha-1 (Rattus norvegicus, UniProt P15823+P23944+P43140).
T4 sequence (P15823 whole entry): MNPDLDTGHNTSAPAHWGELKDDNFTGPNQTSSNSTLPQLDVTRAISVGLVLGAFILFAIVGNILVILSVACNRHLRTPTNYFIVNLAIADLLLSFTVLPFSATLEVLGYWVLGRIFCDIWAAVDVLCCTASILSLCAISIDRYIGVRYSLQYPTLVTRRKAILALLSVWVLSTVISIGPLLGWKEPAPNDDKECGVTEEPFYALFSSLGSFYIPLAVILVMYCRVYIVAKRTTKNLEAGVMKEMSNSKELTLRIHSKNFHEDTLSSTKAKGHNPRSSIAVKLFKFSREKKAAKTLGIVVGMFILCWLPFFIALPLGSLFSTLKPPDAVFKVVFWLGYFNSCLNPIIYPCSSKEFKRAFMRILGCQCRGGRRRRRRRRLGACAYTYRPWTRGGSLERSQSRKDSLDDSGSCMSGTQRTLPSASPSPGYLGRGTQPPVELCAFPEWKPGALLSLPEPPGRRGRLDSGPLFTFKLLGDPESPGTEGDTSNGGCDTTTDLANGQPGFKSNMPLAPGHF
T4 sequence (P23944 whole entry): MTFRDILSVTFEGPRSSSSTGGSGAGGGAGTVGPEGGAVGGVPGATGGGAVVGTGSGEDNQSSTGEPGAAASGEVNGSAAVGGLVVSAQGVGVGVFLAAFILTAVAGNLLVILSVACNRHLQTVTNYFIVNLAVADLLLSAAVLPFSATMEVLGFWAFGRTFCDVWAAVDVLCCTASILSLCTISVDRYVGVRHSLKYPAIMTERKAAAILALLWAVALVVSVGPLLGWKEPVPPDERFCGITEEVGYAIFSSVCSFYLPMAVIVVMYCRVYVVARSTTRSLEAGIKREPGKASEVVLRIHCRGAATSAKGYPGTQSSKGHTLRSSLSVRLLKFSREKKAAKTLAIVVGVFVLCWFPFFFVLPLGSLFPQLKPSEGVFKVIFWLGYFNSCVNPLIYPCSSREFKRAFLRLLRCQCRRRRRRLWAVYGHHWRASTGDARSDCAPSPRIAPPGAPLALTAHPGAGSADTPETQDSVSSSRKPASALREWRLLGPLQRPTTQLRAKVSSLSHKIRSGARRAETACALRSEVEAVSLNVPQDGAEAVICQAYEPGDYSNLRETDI
T4 sequence (P43140 whole entry): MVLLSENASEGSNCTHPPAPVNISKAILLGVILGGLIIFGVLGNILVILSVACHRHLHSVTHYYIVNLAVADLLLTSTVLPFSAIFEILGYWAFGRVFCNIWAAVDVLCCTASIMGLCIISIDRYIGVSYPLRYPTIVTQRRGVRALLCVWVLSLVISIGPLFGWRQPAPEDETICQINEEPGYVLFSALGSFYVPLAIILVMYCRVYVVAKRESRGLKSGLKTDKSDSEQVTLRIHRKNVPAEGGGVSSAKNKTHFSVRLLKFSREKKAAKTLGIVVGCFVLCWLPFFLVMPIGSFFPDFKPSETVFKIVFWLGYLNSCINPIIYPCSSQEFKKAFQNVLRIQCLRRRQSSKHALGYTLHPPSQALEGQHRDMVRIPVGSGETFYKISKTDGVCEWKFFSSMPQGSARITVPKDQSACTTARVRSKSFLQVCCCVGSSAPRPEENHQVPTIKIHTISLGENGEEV
Nature of the assay: Binding affinity against rat Alpha-1 adrenergic receptor. Type of assay: protein assay.

Assay [8] deals with 5-hydroxytryptamine receptor 1D (Cavia porcellus, UniProt Q60484). The assay is described as follows: Binding affinity against guinea pig 5-hydroxytryptamine 1D receptor.
Sequence of 5-hydroxytryptamine receptor 1D (Q60484 whole entry): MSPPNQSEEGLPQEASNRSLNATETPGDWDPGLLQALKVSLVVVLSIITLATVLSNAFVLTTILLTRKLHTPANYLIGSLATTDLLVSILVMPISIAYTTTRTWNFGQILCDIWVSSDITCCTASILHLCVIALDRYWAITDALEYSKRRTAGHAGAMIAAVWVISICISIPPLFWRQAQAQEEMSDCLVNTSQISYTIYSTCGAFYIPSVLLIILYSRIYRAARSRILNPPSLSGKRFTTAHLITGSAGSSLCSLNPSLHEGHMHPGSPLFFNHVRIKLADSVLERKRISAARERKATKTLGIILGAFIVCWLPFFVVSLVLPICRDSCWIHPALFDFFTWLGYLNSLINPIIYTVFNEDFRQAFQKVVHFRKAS
In assay [9] the target is T5, Serotonin 3 (5-HT3) receptor (Rattus norvegicus, UniProt P35563+Q9JJ16).
T5 sequence (P35563 whole entry): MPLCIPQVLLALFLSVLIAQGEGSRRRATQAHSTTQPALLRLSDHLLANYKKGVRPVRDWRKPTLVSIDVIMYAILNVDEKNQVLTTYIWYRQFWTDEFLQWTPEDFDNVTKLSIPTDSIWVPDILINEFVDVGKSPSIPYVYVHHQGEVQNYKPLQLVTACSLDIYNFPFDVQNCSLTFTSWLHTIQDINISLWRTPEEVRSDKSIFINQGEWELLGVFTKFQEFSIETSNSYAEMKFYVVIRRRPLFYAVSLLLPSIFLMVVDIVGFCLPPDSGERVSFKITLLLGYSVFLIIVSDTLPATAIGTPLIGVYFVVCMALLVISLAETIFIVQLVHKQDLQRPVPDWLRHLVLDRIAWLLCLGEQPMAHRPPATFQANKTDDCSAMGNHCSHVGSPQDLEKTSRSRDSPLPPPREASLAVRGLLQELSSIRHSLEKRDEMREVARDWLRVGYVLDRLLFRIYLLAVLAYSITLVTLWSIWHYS
T5 sequence (Q9JJ16 whole entry): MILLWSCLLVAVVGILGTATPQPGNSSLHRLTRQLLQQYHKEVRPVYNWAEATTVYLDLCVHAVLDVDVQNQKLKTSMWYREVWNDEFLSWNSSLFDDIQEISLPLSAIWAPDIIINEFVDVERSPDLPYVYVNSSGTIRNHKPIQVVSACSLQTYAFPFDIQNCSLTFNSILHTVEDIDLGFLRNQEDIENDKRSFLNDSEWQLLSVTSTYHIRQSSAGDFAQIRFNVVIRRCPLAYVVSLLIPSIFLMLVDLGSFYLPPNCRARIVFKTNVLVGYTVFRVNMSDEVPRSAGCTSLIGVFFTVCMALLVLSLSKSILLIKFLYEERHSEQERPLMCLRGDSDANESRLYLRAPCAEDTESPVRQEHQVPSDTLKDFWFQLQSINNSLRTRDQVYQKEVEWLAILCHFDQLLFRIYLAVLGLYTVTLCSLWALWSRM
Nature of the assay: Binding affinity against rat 5-hydroxytryptamine 3 receptor. The format is protein-complex assay.

In assay [10] the target is T1, 5-hydroxytryptamine receptor 2C. Described as §1. The format is cell-based, HEK293. The procedure, abridged: as §2
This is another data set of the same source.

Sequence of 5-hydroxytryptamine receptor 2A (P28223 whole entry): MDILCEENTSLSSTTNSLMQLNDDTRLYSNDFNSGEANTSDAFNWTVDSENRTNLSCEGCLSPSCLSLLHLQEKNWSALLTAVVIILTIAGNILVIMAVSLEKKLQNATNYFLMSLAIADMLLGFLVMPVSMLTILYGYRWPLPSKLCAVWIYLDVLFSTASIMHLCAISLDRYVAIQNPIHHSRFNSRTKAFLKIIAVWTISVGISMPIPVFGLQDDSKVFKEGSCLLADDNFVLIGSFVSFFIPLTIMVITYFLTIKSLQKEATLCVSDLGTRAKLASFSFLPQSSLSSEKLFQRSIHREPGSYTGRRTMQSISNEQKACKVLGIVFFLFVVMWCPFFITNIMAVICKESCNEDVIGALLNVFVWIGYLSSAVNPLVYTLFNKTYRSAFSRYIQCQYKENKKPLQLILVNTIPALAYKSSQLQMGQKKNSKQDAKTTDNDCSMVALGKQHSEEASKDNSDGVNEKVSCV
Sequence of 5-hydroxytryptamine receptor 2B (P30994 whole entry): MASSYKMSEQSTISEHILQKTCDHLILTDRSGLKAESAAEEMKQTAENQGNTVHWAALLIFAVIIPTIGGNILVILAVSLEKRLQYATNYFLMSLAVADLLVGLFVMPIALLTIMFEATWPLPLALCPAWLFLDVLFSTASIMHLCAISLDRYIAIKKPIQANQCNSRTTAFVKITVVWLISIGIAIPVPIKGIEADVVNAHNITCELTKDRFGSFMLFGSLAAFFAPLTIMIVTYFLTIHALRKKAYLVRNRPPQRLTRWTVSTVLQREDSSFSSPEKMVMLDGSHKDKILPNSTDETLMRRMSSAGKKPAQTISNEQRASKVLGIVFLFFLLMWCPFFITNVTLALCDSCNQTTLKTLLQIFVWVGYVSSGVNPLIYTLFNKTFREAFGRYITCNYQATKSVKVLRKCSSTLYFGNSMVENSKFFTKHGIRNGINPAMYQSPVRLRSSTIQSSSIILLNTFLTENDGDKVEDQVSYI
Sequence of D(3) dopamine receptor (P35462 whole entry): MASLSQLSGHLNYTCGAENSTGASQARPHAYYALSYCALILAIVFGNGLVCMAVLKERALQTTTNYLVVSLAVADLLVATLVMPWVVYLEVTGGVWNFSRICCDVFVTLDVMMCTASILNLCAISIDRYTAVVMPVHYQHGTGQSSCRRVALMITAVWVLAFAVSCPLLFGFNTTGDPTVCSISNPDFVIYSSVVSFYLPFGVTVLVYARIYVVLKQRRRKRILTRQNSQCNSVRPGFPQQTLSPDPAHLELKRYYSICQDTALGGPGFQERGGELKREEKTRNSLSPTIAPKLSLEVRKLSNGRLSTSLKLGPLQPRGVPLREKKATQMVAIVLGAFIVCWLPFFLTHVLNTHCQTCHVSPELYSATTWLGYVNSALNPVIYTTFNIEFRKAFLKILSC
Sequence of 5-hydroxytryptamine receptor 4 (Q62758 whole entry): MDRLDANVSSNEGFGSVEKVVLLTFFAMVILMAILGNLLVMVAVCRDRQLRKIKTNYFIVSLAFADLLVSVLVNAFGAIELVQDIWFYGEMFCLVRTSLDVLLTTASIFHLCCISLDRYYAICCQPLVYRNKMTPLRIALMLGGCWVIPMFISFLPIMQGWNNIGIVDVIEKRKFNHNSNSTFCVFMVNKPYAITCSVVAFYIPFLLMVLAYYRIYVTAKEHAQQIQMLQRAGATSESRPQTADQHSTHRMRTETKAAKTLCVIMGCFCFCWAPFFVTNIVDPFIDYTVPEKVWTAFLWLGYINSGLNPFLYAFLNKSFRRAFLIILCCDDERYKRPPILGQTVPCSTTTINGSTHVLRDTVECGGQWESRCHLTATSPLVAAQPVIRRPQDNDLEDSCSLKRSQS

Consider `Cl.Cn1ccc2cc(NC(=O)Nc3cccnc3)ccc21`, for which the Kb in [1] is 39.8 nM. Moreover, the pKi in [2] was 6.86. For the same compound, in the assay on Rattus norvegicus, the ED50 turned out to be 19.2 mg/kg.
Regarding `Cn1ccc2cc3c(cc21)CCN3C(=O)Nc1cccnc1`, the negative-log Ki (pKi) is below 5.30 in [3]; 5.79 in assay [4]; 5.30 in [5]; below 5.00 at D(2) dopamine receptor; below 4.30 at Adenosine receptor A1; below 5.00 on D(3) dopamine receptor. Also, the pKi in [6] was below 5.00; at Histamine H1 receptor, below 5.00; in assay [8], below 6.00; in assay [9], below 5.00. Also, the Kb in assay [1] was 3.31 nM. Besides, in the assay on Rattus norvegicus, the ED50 is 5.5 mg/kg. Further, in assay [7], the Log Ki was above -5.
Regarding `Cn1ccc2c3c(ccc21)N(C(=O)Nc1cccnc1)CCC3`, the pKi in assay [4] and in assay [10] was below 5.20 throughout. The Kb in assay [1] was 60.3 nM.
`Cn1ccc2cc3c(cc21)CCCN3C(=O)Nc1cccnc1`: the pKi in assay [4] was below 5.20; in assay [10], 5.39. In addition, the Kb in [1] is 53.7 nM.
For `Cn1ccc2c3c(ccc21)N(C(=O)Nc1cccnc1)CC3` the same measures were 5.54, 7.18 and 17.8 nM.
